pEC50: −log10 of the molar value. Blank lines part the entries; values can stand above or below the molecule they belong to. The source made the active and inactive calls. The rule behind the calls is not given here.
Experiments:
[1] = molecular target: D(2) dopamine receptor (Bos taurus) (UniProt P20288); test: Affinity for Dopamine receptor D2 was evaluated from the ability to displace [3H]spiroperidol from homogenized bovine pituitary
In short: (§1)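 Bovine anterior pituitary homogenate with [3H]spiroperidol ~0.25 nM. Screened at 10^-5 and 10^-7 M; where displacement was 50% or more, IC50 was determined. KBind = IC50/(1 + L/KD), spiroperidol KD 0.3 nM.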

[2] = molecular target: D(1A) dopamine receptor (Rattus norvegicus) (UniProt P18901); test: Affinity for Dopamine receptor D1 binding sites was evaluated in a test involving displacement of [3H]- fenoldopam in rat striatum; format: tissue-based
Chain of D(1A) dopamine receptor (Rattus norvegicus) (P18901 whole entry, the tested form may be a part): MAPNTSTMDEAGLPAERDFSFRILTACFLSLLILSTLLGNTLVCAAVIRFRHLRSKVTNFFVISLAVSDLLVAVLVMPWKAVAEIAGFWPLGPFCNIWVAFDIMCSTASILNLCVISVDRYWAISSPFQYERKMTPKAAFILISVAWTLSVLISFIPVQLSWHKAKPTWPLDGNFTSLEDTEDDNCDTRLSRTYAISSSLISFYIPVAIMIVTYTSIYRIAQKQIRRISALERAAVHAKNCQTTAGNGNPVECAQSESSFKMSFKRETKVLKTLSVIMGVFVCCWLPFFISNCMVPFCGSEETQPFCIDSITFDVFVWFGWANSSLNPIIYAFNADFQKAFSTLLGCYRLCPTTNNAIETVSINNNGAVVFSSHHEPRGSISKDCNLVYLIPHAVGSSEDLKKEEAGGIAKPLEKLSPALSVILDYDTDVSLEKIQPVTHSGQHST

[3] = molecular target: D(1A) dopamine receptor (Rattus norvegicus) (UniProt P18901); test: The ability of a compound to stimulate dopamine-sensitive rat caudate adenylate cyclase or to antagonise the stimulant of dopamine was used as measure of D1 efficacy; format: functional
[4] = molecular target: D(2) dopamine receptor (Bos taurus) (UniProt P20288); test: Affinity for Dopamine receptor D2 was evaluated from the ability to displace [3H]spiroperidol from homogenized bovine uM; conditions: concentration not given here; in short: as §1
[5] = species: Oryctolagus cuniculus; test: The D2 efficacy was evaluated in isolated perfused rabbit ear artery test; No response at 1 uM; format: functional
In short: (§2)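 Isolated perfused rabbit ear artery given brief intermittent nerve stimulation; concentration-dependent inhibition of the constrictor response measured. EC50 is the concentration giving 50% inhibition of constriction. Antagonist KB values for (S)-sulpiride determined by the Furchgott method, in nM.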

[6] = molecular target: D(1A) dopamine receptor (Rattus norvegicus) (UniProt P18901); test: Stimulation of dopamine-sensitive rat caudate adenylate cyclase or antagonism of dopamine stimulus as measure of D1 efficacy; No stimulation; format: functional
[7] = species: Oryctolagus cuniculus; test: The D2 efficacy was evaluated in isolated perfused rabbit ear artery test; format: functional; conditions: read-out: ED50 (the source's name); in short: as §2

Chain of D(2) dopamine receptor (Bos taurus) (P20288 whole entry, the tested form may be a part): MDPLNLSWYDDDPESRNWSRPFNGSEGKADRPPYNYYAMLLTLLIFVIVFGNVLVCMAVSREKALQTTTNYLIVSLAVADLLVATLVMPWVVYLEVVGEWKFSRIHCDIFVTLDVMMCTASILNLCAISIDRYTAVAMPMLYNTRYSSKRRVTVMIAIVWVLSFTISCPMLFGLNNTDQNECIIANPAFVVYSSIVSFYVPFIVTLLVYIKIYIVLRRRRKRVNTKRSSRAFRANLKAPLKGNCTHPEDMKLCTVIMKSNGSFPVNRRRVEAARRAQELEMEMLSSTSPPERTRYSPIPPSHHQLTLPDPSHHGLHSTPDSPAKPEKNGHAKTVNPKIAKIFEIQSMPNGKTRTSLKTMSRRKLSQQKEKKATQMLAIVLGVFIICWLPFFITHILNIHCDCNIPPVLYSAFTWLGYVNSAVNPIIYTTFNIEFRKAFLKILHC

SMILES: CCCN(CCC)C1CCc2cc(F)c(O)cc2C1 (stereo not drawn)
K Bind [1]: 0.43 µM
K Bind [2]: 1.74 µM

SMILES: NC1CCc2cc(O)c(O)c(F)c2C1 (stereo not drawn)
K Bind [1]: 1.27 µM
ED50 [3]: 2.2 µM
K Bind [2]: 0.062 µM

SMILES: CN(C)C1CCc2cc(Cl)c(O)c(Cl)c2C1 (stereo not drawn)
inhibition [4]: 29%
K Bind [2]: > 20 µM

SMILES: NC1CCc2cc(Cl)c(O)c(Cl)c2C1 (stereo not drawn)
inhibition [4]: 30%
K Bind [2]: 2.97 µM

K Bind [1]: 14.1 µM
K Bind [2]: > 50 µM
SMILES: CCCN(CCC)CC1CCc2cc(F)c(O)cc2C1 (stereo not drawn)

SMILES: NC1CCc2cc(Cl)c(O)cc2C1 (stereo not drawn)
K Bind [1]: 1.05 µM
ED50 [5]: inactive
K Bind [2]: 1.44 µM
ED50 [6]: inactive

SMILES: CCCN(CCC)C1CCc2c(ccc(O)c2Cl)C1 (stereo not drawn)
K Bind [1]: 0.85 µM
K Bind [2]: 2.25 µM

SMILES: CCCN(CCC)C1CCc2cc(O)c(Cl)cc2C1 (stereo not drawn)
K Bind [1]: 0.9 µM
K Bind [2]: 8.23 µM
ED50 [6]: inactive

SMILES: CCCN(CCC)C1CCc2cc(Cl)c(O)cc2C1 (stereo not drawn)
K Bind [1]: 1.63 µM
K Bind [2]: 4.71 µM
ED50 [6]: inactive

SMILES: CCCN(CCC)C1CCc2cc(Cl)c(O)c(Cl)c2C1 (stereo not drawn)
K Bind [1]: 10.4 µM
K Bind [2]: > 10 µM
ED50 [6]: inactive

K Bind [1]: 0.41 µM
K Bind [2]: 0.145 µM
SMILES: Oc1ccc(CCNC2CCc3cc(O)c(O)c(Cl)c3C2)cc1 (stereo not drawn)

SMILES: CN(C)C1CCc2c(ccc(O)c2Cl)C1 (stereo not drawn)
K Bind [1]: 3.5 µM
K Bind [2]: 5.95 µM

K Bind [1]: 0.033 µM
K Bind [2]: 0.27 µM
SMILES: CCCN(CCc1ccc(O)cc1)C1CCc2cc(O)c(O)c(Cl)c2C1 (stereo not drawn)

SMILES: NC1CCc2cc(O)c(O)c(Cl)c2C1 (stereo not drawn)
pEC50 [7]: 3.27
K Bind [1]: 3.16 µM
ED50 [3]: 1.4 µM
K Bind [2]: 0.043 µM

SMILES: CN(C)C1CCc2cc(O)c(Cl)cc2C1 (stereo not drawn)
K Bind [1]: 0.09 µM
K Bind [2]: 2.3 µM
ED50 [6]: inactive

SMILES: NC1CCc2cc(F)c(O)cc2C1 (stereo not drawn)
K Bind [1]: 0.66 µM
K Bind [2]: 0.37 µM

SMILES: CN(C)C1CCc2cc(Cl)c(O)cc2C1 (stereo not drawn)
K Bind [1]: 1.55 µM
K Bind [2]: 2.63 µM
ED50 [6]: inactive

SMILES: NC1CCc2cc(O)c(Cl)cc2C1 (stereo not drawn)
K Bind [1]: 4.47 µM
K Bind [2]: 1.97 µM
ED50 [6]: inactive

SMILES: CCCN(CCC)C1CCc2cc(O)c(O)c(Cl)c2C1 (stereo not drawn)
K Bind [1]: 0.24 µM
K Bind [2]: 0.62 µM

SMILES: NCCc1ccc(O)c(O)c1
ED50 [3]: 3.5 µM

SMILES: NC1CCc2c(cc(O)c(O)c2F)C1 (stereo not drawn)
K Bind [1]: 0.52 µM
ED50 [3]: 1.6 µM
K Bind [2]: 0.074 µM

SMILES: NC1CCc2c(cc(O)c(O)c2Cl)C1 (stereo not drawn)
K Bind [1]: 0.47 µM
K Bind [2]: 0.84 µM
ED50 [6]: inactive

SMILES: NC1CCc2c(ccc(O)c2Cl)C1 (stereo not drawn)
K Bind [1]: 11.6 µM
K Bind [2]: > 10 µM

SMILES: NC1CCc2cc(O)c(O)cc2C1 (stereo not drawn)
K Bind [1]: 0.21 µM
ED50 [3]: 2.7 µM
K Bind [2]: 0.07 µM

SMILES: CN(C)C1CCc2cc(F)c(O)cc2C1 (stereo not drawn)
K Bind [1]: 0.47 µM
K Bind [2]: 0.76 µM

From ChEMBL document CHEMBL1123482, “Synthesis and dopaminergic activity of some halogenated mono- and dihydroxylated 2-aminotetralins” (1986)
